Experiments:
[1] = biological target: T1, Growth hormone secretagogue receptor type 1 (Homo sapiens, UniProt Q92847); test: Antagonist activity at human GHS receptor by inhibition of ghrelin-induced intracellular calcium flux in CHOK cells; assay type: functional, cell-based
Outline: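 CHO-K cells stably expressing human GHS-R, grown in Ultra-CHO medium with 1% dialyzed FCS and 400 µg/mL G418, plated to confluency overnight. Loaded with Fluo-4 AM plus probenecid for 1-3 h in the dark at RT, then washed. On FLIPR (ex 488/em 520 nm), compound added first and read 3 min, then ghrelin added and read another 3 min. Duplicate or triplicate wells; sigmoidal fit for IC50.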

[2] = biological target: T1, Growth hormone secretagogue receptor type 1; test: Displacement of [125I]ghrelin from human GHS receptor expressed in CHOK cells; assay type: cell-based
Outline: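 Membranes from CHO-K cells expressing human ghrelin receptor, prepared by sonication and a 60000g spin. Filtered onto PEI-soaked GF/C, washed cold, scintillation counted; percent inhibition, sigmoidal fit for IC50.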

[3] = Plasma concentration in Sprague-Dawley rat at 30 mg/kg, ip after 1 hr; assay type: ADME, organism-based; design: dose 30 mg/kg, route intraperitoneal
Outline: (§1)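 Rats given 30 mg/kg ip. Brain (µg/g) and plasma levels measured at 1 and 8 h after dosing.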

[4] = Plasma concentration in Sprague-Dawley rat at 30 mg/kg, ip after 8 hrs; assay type: ADME, organism-based; design: dose 30 mg/kg, route intraperitoneal; outline: as §1
[5] = Concentration in Sprague-Dawley rat brain at 30 mg/kg, ip after 8 hrs; assay type: ADME, organism-based; design: dose 30 mg/kg, route intraperitoneal; settings: read-out: Ct; outline: as §1
[6] = Concentration in Sprague-Dawley rat brain at 30 mg/kg, ip after 1 hr; assay type: ADME, organism-based; design: dose 30 mg/kg, route intraperitoneal; settings: read-out: Ct; outline: as §1
[7] = Half life in Sprague-Dawley rat at 5 mg/kg; assay type: ADME, organism-based; design: dose 5 mg/kg; settings: in vivo
Outline: (§2)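 Rats dosed at 5 mg/kg: iv for AUC (µg·h/mL), clearance (L/h·kg) and Cmax (µg/mL); oral for bioavailability unless stated otherwise. Brain (µg/g) and plasma levels taken at 1 and 8 h. Mean of n = 3.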

[8] = AUC in Sprague-Dawley rat at 5 mg/kg, iv; assay type: ADME, organism-based, Plasma; design: dose 5 mg/kg, route intravenous; settings: Sprague-Dawley, plasma; outline: as §2
[9] = Plasma concentration in Sprague-Dawley rat at 5 mg/kg after 1 hr; assay type: ADME, organism-based; design: dose 5 mg/kg; outline: as §2
[10] = Concentration in Sprague-Dawley rat brain at 5 mg/kg after 1 hr; assay type: ADME, organism-based; design: dose 5 mg/kg; settings: read-out: Ct; outline: as §2
[11] = Oral bioavailability in Sprague-Dawley rat at 5 mg/kg; assay type: ADME, organism-based; settings: in vivo; outline: as §2
[12] = Plasma clearance in Sprague-Dawley rat at 5 mg/kg, iv; assay type: ADME, organism-based; design: dose 5 mg/kg, route intravenous; outline: as §2
[13] = Cmax in Sprague-Dawley rat at 5 mg/kg, iv; assay type: ADME, organism-based; design: dose 5 mg/kg, route intravenous; settings: in vivo; outline: as §2

T1 sequence (Q92847 whole entry): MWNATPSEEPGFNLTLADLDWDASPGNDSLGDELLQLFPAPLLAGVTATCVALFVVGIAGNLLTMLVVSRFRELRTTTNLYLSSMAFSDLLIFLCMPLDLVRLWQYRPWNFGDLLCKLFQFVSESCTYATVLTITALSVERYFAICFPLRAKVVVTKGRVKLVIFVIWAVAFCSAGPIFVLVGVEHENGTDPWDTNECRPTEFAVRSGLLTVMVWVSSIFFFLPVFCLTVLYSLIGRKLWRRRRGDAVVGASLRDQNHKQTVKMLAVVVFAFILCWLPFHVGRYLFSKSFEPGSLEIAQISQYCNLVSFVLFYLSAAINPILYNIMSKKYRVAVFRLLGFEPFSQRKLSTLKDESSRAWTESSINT

SMILES	IC50 [1] [nM]	IC50 [2] [nM]	other results
Nc1nc(N)c(-c2ccc(NCc3ccc(Cl)cc3)cc2)c(CCc2ccccc2)n1	3350	3170	concentration at 1 h [3]: 800 ng/mL; concentration at 8 h [4]: 90 ng/mL; concentration at 8 h [5]: 400 ng/g; concentration at 1 h [6]: 1340 ng/g
COc1ccc(CNc2ccc(-c3c(N)nc(N)nc3COCc3ccccc3)cc2)cc1	90	7.7	–
CCc1nc(N)nc(N)c1-c1ccc(NCc2csc(Cl)c2)cc1	790	290	–
CCc1nc(N)nc(N)c1-c1ccc(NCc2ccc(C#N)cc2)cc1	780	160	–
Nc1nc(N)c(-c2ccc(NCc3ccncc3)cc2)c(COCc2ccccc2)n1	86	21	–
Nc1nc(N)c(-c2ccc(NCc3ccc(C(F)(F)F)cc3)cc2)c(COCc2ccccc2)n1	97	2.9	–
CCc1nc(N)nc(N)c1-c1ccc(CNc2ccc([N+](=O)[O-])cc2)cc1	190	9.2	–
CS(=O)(=O)c1ccc(COc2ccc(-c3c(N)nc(N)nc3COCc3ccccc3)cc2)cc1	48	6.9	–
Nc1nc(N)c(-c2ccc(NCc3csc(Cl)c3)cc2)c(COCc2ccccc2)n1	170	6.3	–
CC(C)(C)CNc1ccc(-c2c(N)nc(N)nc2COCc2ccccc2)cc1	700	67	–
CCc1nc(N)nc(N)c1-c1ccc(NCc2ccc(C(C)=O)cc2)cc1	110	57	half-life [7]: 2.4 h; AUC [8]: 680 ng·h/mL; concentration at 1 h [9]: 120 ng/mL; concentration at 1 h [10]: 420 ng/g; bioavailability [11]: 51%; clearance [12]: 61.7 mL/min/kg; Cmax [13]: 140 ng/mL

The next molecules have a lower IC50 [1] than those just listed; values first:

IC50 [1] [nM]	IC50 [2] [nM]	SMILES	other results
19	2.8	N#Cc1ccc(CNc2ccc(-c3c(N)nc(N)nc3COCc3ccccc3)cc2)cc1	–
10	1.2	CC(=O)c1ccc(CNc2ccc(-c3c(N)nc(N)nc3COCc3ccccc3)cc2)cc1	–
3.6	1.5	Nc1nc(N)c(-c2ccc(NCc3ccnc(Cl)c3)cc2)c(COCc2ccccc2)n1	–
32	3.7	CCc1nc(N)nc(N)c1-c1ccc(N(C)Cc2ccc(S(C)(=O)=O)cc2)cc1	half-life [7]: 3.8 h; AUC [8]: 2700 ng·h/mL; concentration at 1 h [9]: 1280 ng/mL; concentration at 1 h [10]: 40 ng/g; bioavailability [11]: 53%; clearance [12]: 16.5 mL/min/kg; Cmax [13]: 430 ng/mL
12	7.4	CCc1nc(N)nc(N)c1-c1ccc(NCc2ccc(S(C)(=O)=O)cc2)cc1	half-life [7]: 6.6 h; AUC [8]: 2800 ng·h/mL; concentration at 1 h [9]: 1020 ng/mL; concentration at 1 h [10]: 50 ng/g; bioavailability [11]: 52%; clearance [12]: 15.7 mL/min/kg; Cmax [13]: 320 ng/mL
7.2	–	CS(=O)(=O)c1ccc(CNc2ccc(-c3c(N)nc(N)nc3COCc3ccccc3)cc2)cc1	–

— ChEMBL document CHEMBL1146071, “2,4-diaminopyrimidine derivatives as potent growth hormone secretagogue receptor antagonists” (J Med Chem, 2006)
